The nature of data set [1]: Plasma concentration of LY-354740 in rats after oral administration of compound at a dose of 5 mg equiv 1/kg at 0.5 hr. Format: ADME. As to conditions: rat. In outline:
(§1)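 Male Fischer 344 rats (190–250 g), fasted overnight, food returned ~4 h postdose; single oral dose of prodrug molar-equivalent to 5 mg/kg parent, in pH 2.5 20 mM KHPO₄. Blood drawn at 0.5, 1 and 3 h; plasma stored at –20 °C or below until analysis. Three plasma samples per time point; parent and prodrug measured.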

Data set [2] in a line: Plasma concentration of LY-354740 in rats after oral administration of compound at a dose of 5 mg equiv 1/kg at 1 hr. The format is ADME. As to conditions: rat. The method, boiled down:
as §1

Data set [3] in a line: Plasma concentration of LY-354740 in rats after oral administration of compound at a dose of 5 mg equiv 1/kg at 3 hr. Format: ADME. The conditions noted are these: rat. The method, boiled down:
as §1

Another data set has as its system Caco-2. The experiment in a line: Inhibition of radiolabeled glycylsarcosine (Gly-Sar) uptake into Caco-2 cells done for 15 min at 37 degree C with compound. Format: functional, cell-based. The conditions noted are these: Homo sapiens, Caco-2, 0.25 h.
Data set [4] can be described thus: Inhibition of radiolabeled glycylsarcosine (Gly-Sar) uptake into chinese hamster ovary cells transfected with human PepT1 (CHO/hPepT1) done for 5-20 min at 37 degree C with compound. The format is functional, cell-based. As to conditions: Cricetulus griseus.
The nature of data set [5]: Area under concentration of compound in rats at a dose of 5 mg equiv 1/kg. The format is ADME. The conditions noted are these: rat, in vivo. In outline:
as §1

Data set [6] is described as follows: Plasma concentration of the prodrug and LY-354740 against the metabotropic glutamate receptor in rats after an oral dose of corresponding prodrug in 5 mg equiv 1/kg at 3 houre. Format: ADME. The conditions noted are these: rat. In outline: as §1
The test system of data set [7] is Rattus norvegicus. The experiment in a line: Minimally effective dose for suppression of startle in rat fear-potentiated startle assay, p.o.; Range = 0.3-3.0 mg/kg. The format is functional. The conditions noted are these: po, read-out: MED.
Data set [8] deals with Rattus norvegicus. The experiment in a line: Duration of suppression of compound in rat fear-potentiated startle assay at an oral dose of 3.0 mg/kg; Range = 8-24 h. Format: functional.
Data set [9] addresses Metabotropic glutamate receptor 2 (Homo sapiens, UniProt Q14416). As to the kind of experiment: Inhibition of [3H]LY-341,495 binding to recombinant human mGlu2 receptors.
Data set [10] concerns the target Metabotropic glutamate receptor 3 (Homo sapiens, UniProt Q14832). As to the kind of experiment: Inhibition of [3H]LY-341,495 binding to recombinant human mGlu3 receptors.
The test system of data set [11] is Rattus norvegicus. As to the kind of experiment: Onset of suppression of startle of compound in rat fear-potentiated startle assay at an oral dose of 3.0 mg/kg. The format is functional.
Data set [12] has as its system Rattus norvegicus. The experiment in a line: Onset of suppression of startle of compound in rat fear-potentiated startle assay at an oral dose of 0.01 and 0.1 mg/kg. Format: functional. In outline: (§2)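 Fed rats dosed orally. Three-day protocol: day 1 baseline startle (30 × 120 dB), groups of n = 8. Day 2 conditioning: 10 light (5 s)–shock (0.5 mA, 500 ms) pairings. Day 3, 24 h later: 20 noise-alone and 20 light+noise trials. Compound given at set pretreatment times before testing. Diazepam 0.6 mg/kg ip, 30 min pre-test, as positive control. MED = lowest dose with p < 0.05 versus control.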

Data set [13] addresses Metabotropic glutamate receptor 2 (Rattus norvegicus, UniProt P31421). The experiment in a line: Inhibition of [3H]LY-341,495 binding to mGlu2 receptors of rat brain.
Data set [14] concerns Rattus norvegicus. The experiment in a line: Minimally effective dose for suppression of startle in rat fear-potentiated startle assay, p.o. The conditions noted are these: po, read-out: MED. Format: functional. In outline:
as §2

The test system of data set [15] is Rattus norvegicus. The experiment in a line: Duration of suppression of compound in rat fear-potentiated startle assay at an oral dose of 0.1 mg/kg. The format is functional. In outline:
as §2

Data set [16] deals with Rattus norvegicus. The experiment in a line: Duration of suppression of compound in rat fear-potentiated startle assay at an oral dose of 0.01 mg/kg; Range = 4-8 h. Format: functional. The method, boiled down:
as §2

Chain of Metabotropic glutamate receptor 2 (Homo sapiens, UniProt Q14416) (Q14416 whole entry): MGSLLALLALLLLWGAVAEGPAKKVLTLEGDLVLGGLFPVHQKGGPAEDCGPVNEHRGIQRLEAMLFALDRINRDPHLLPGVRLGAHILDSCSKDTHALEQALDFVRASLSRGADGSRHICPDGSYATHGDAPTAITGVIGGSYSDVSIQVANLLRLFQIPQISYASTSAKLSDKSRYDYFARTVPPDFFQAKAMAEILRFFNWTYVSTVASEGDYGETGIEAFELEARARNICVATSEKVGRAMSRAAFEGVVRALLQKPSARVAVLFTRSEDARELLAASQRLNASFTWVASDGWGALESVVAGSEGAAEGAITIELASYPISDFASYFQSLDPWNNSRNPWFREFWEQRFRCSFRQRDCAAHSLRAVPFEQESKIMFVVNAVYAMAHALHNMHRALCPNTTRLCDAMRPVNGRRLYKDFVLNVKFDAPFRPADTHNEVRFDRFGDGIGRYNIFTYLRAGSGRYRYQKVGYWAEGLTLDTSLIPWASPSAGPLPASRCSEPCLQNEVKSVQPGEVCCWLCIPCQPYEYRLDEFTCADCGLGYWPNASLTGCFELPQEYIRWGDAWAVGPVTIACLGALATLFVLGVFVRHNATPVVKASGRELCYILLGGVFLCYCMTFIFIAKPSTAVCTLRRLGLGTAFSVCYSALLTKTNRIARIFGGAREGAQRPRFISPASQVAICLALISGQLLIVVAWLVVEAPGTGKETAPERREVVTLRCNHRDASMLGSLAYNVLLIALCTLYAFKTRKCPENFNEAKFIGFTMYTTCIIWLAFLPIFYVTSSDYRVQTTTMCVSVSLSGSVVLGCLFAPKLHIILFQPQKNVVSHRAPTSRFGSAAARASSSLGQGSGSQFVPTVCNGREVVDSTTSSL
Chain of Metabotropic glutamate receptor 3 (Q14832 whole entry): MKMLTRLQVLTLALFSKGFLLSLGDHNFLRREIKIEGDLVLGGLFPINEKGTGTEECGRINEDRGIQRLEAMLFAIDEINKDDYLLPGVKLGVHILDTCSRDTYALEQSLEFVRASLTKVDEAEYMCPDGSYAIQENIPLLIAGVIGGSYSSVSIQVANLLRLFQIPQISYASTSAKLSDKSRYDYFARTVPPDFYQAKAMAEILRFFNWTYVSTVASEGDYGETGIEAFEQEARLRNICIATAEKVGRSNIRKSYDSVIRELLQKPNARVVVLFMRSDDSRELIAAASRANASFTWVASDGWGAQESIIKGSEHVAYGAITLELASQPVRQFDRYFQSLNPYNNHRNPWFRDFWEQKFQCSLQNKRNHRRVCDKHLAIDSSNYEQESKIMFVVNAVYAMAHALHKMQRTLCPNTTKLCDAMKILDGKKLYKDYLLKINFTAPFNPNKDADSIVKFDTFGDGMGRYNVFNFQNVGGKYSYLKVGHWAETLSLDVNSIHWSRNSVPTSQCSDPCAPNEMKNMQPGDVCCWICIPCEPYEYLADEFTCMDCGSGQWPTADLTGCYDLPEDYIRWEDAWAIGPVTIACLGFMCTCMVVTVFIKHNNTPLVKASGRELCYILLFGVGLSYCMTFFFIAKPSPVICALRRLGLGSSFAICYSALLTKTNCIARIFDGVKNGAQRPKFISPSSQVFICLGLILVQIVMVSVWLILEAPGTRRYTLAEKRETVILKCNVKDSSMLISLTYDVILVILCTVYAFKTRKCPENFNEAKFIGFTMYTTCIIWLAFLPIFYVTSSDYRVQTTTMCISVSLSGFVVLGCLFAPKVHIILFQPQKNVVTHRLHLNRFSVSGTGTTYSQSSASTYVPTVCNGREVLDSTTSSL
Chain of Metabotropic glutamate receptor 2 (Rattus norvegicus, UniProt P31421) (P31421 whole entry): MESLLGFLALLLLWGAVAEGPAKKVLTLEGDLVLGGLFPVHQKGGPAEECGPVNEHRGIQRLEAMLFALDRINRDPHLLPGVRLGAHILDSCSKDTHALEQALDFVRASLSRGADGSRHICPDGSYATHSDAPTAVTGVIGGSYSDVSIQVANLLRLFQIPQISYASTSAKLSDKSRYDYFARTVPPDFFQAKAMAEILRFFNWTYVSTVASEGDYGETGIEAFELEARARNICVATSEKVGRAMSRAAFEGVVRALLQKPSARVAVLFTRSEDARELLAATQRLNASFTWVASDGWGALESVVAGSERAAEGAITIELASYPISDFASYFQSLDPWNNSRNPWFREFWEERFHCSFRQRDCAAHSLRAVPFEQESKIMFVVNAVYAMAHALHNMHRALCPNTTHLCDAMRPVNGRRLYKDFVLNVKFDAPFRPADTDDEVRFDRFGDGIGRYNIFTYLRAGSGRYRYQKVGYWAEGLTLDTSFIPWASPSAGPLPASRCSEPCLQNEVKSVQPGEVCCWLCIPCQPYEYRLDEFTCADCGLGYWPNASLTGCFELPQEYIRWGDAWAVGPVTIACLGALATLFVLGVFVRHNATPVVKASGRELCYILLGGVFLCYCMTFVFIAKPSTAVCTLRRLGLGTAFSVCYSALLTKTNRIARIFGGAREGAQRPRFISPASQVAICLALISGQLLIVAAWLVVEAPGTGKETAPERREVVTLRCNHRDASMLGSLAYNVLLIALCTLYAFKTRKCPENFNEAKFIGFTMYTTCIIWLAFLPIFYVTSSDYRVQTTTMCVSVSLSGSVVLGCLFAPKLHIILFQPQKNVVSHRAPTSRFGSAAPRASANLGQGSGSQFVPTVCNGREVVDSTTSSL

On to `N[C@@]1(C(=O)N[C@@H](Cc2ccc(O)cc2)C(=O)O)CC[C@H]2[C@H](C(=O)O)[C@H]21`, for which the Plasma concentration is 30 ng/mL in [1], 44 ng/mL in data set [2] and 124 ng/mL in data set [3].
As to `N[C@@]1(C(=O)N[C@@H](Cc2ccccc2)C(=O)O)CC[C@H]2[C@H](C(=O)O)[C@H]21`, the Plasma concentration in data set [1] was 20 ng/mL; in data set [2] it was 45 ng/mL; in data set [3] it was 10 ng/mL. For the same molecule, the values for the IC50 (with Caco-2; in data set [4]) were 2680 µM and 1540 µM, respectively. Also, the AUC in data set [5] amounted to 11400 ng·h/mL.
Regarding `CC[C@H](C)[C@H](NC(=O)[C@]1(N)CC[C@H]2[C@H](C(=O)O)[C@H]21)C(=O)O`, the Plasma concentration in data set [1] worked out at 18 ng/mL; in [2], 34 ng/mL; in data set [3], 20 ng/mL.
For `CC[C@H](C)[C@H](N)C(=O)N[C@@]1(C(=O)O)CC[C@H]2[C@H](C(=O)O)[C@H]21.Cl`, the Plasma concentration came out at 2009 ng/mL in [1], 1457 ng/mL in [2] and 2032 ng/mL in data set [3].
Take `N[C@@]1(C(=O)N[C@@H](CO)C(=O)O)CC[C@H]2[C@H](C(=O)O)[C@H]21`: the Plasma concentration in [1] stood at 36 ng/mL; in [3] it was 53 ng/mL.
`CC(C)C[C@H](NC(=O)[C@]1(N)CC[C@H]2[C@H](C(=O)O)[C@H]21)C(=O)O`: the Plasma concentration turned out to be 450 ng/mL in data set [1], 798 ng/mL in [2] and 919 ng/mL in data set [3]. For the same molecule, the results for the IC50 (in the data set on Caco-2; in [4]) were greater than 10000 µM and 620 µM, respectively. In addition, the AUC in data set [5] came out at 21300 ng·h/mL.
As for `CC(C)[C@H](NC(=O)[C@]1(N)CC[C@H]2[C@H](C(=O)O)[C@H]21)C(=O)O`, the Plasma concentration in [1] is 10 ng/mL; in data set [2] it was 17 ng/mL; in data set [3] it was 10 ng/mL.
Consider `CSCC[C@H](NC(=O)[C@]1(N)CC[C@H]2[C@H](C(=O)O)[C@H]21)C(=O)O`, for which the Plasma concentration was found to be 602 ng/mL in [1], 808 ng/mL in [2] and 889 ng/mL in data set [3]. The AUC in [5] amounted to 16600 ng·h/mL.
With `N[C@@]1(C(=O)NCC(=O)O)CC[C@H]2[C@H](C(=O)O)[C@H]21`, the Plasma concentration in data set [1] came to 19 ng/mL.
`CC(C)C[C@H](NC(=O)[C@]1(NC(=O)[C@H](C)N)CCC2C1[C@H]2C(=O)O)C(=O)O` (stereo not given in full): the Plasma concentration in data set [1] turned out to be 44 ng/mL; in data set [2] it was 26 ng/mL; in data set [3] it was 55 ng/mL. The IC50 worked out at 3050 µM with Caco-2 and 1340 µM in data set [4].
Turning to `C[C@H](N)C(=O)N[C@@H](C)C(=O)N[C@@]1(C(=O)O)CC[C@H]2[C@H](C(=O)O)[C@H]21.Cl`, the results for the Plasma concentration in data set [1], in [2] and in data set [3] were 3620 ng/mL, 1554 ng/mL and 734 ng/mL, respectively. The figures for the IC50 (with Caco-2; in data set [4]) were 7290 µM and 2880 µM, respectively.
Consider `Cl.N[C@@H](Cc1ccccc1)C(=O)N[C@@]1(C(=O)O)CC[C@H]2[C@H](C(=O)O)[C@H]21`, for which the figures for the Plasma concentration in data set [1], in data set [2] and in data set [3] were 1710 ng/mL, 2763 ng/mL and 1274 ng/mL, respectively. Moreover, the figures for the IC50 (in the data set with Caco-2; in [4]) were 420 µM and 520 µM, respectively. In data set [5], the AUC turned out to be 194 ng·h/mL.
Turning to `Cl.NCCCC[C@H](N)C(=O)N[C@@]1(C(=O)O)CC[C@H]2[C@H](C(=O)O)[C@H]21`, the Plasma concentration was determined as 74 ng/mL in data set [1], 147 ng/mL in data set [2] and 246 ng/mL in data set [3].
In the case of `Cl.N[C@@H](Cc1ccc(O)cc1)C(=O)N[C@@]1(C(=O)O)CC[C@H]2[C@H](C(=O)O)[C@H]21`, the values for the Plasma concentration in data set [1] and in [2] were 1915 ng/mL and 2163 ng/mL, respectively.
`CC(C)C[C@H](N)C(=O)N[C@@]1(C(=O)O)CC[C@H]2[C@H](C(=O)O)[C@H]21.Cl`: the Plasma concentration is 4488 ng/mL in [1], 4323 ng/mL in [2] and 1152 ng/mL in data set [3]. The IC50 was determined as 5010 µM with Caco-2 and 1430 µM in data set [4]. Moreover, the AUC in data set [5] is 0 ng·h/mL.
Turning to `CSCC[C@H](N)C(=O)N[C@@]1(C(=O)O)CC[C@H]2[C@H](C(=O)O)[C@H]21.Cl`, the Plasma concentration in data set [1] is 3720 ng/mL; in data set [2], 2107 ng/mL.
Consider `C[C@@H](N)C(=O)N[C@@]1(C(=O)O)CC[C@H]2[C@H](C(=O)O)[C@H]21.Cl`, for which the figures for the Plasma concentration in [1], in data set [2] and in data set [3] were 81 ng/mL, 191 ng/mL and 525 ng/mL, respectively. Further, the IC50 with Caco-2 was greater than 10000 µM; in data set [4] it was 6660 µM.
Consider `Cl.NCC(=O)N[C@@]1(C(=O)O)CC[C@H]2[C@H](C(=O)O)[C@H]21`, for which the Plasma concentration amounted to 1707 ng/mL in data set [1] and 1992 ng/mL in data set [2].
In the case of `Cl.N[C@@H](CO)C(=O)N[C@@]1(C(=O)O)CC[C@H]2[C@H](C(=O)O)[C@H]21`, the Plasma concentration in data set [1] worked out at 1497 ng/mL; in data set [2] it was 1365 ng/mL.
Consider `CC(C)[C@H](N)C(=O)N[C@@]1(C(=O)O)CC[C@H]2[C@H](C(=O)O)[C@H]21.Cl`, for which the values for the Plasma concentration in data set [1], in data set [2] and in data set [3] were 2387 ng/mL, 2124 ng/mL and 1136 ng/mL, respectively.
For the molecule `Cl.O=C(O)[C@H]1[C@@H]2CC[C@@](NC(=O)[C@@H]3CCCN3)(C(=O)O)[C@@H]21`, the Plasma concentration in [1] came to 319 ng/mL; in [6], 670 ng/mL; in data set [2], 455 ng/mL.
As for `CC(C)C[C@@H](N)C(=O)N[C@@]1(C(=O)O)CC[C@H]2[C@H](C(=O)O)[C@H]21.Cl`, the Plasma concentration in data set [1] is 1478 ng/mL; in data set [2] it was 894 ng/mL; in data set [3], 877 ng/mL. The IC50 with Caco-2 was determined as 6310 µM; in data set [4] it was 1700 µM.
Regarding `N[C@@]1(C(=O)O)CC[C@H]2[C@H](C(=O)O)[C@H]21`, the minimal effective dose with Rattus norvegicus [7] was 3 mg/kg. The IC50 with Caco-2 is greater than 10000 µM; in data set [4] it was greater than 19000 µM. Besides, the Duration in the data set with Rattus norvegicus [8] came out at 24 h. Also, the Ki in [9] came to 0.0847 µM; in data set [10], 0.126 µM. Moreover, in the data set with Rattus norvegicus [11], the Onset entry is recorded as “<=1 hr”.
For `C[C@H](N)C(=O)N[C@@]1(C(=O)O)CC[C@H]2[C@H](C(=O)O)[C@H]21.Cl` [TALAGLUMETAD HYDROCHLORIDE], the Onset entry in the data set on Rattus norvegicus [12] was “<=1 hr”. Besides, the figures for the Plasma concentration in data set [1], in data set [2] and in data set [3] were 3732 ng/mL, 3381 ng/mL and 1770 ng/mL, respectively. The Ki in [13], in data set [9] and in [10] was greater than 10 µM throughout. For the same molecule, the minimal effective dose with Rattus norvegicus [14] was 0.01 mg/kg. In addition, the IC50 came out at 300 µM with Caco-2 and 120 µM in [4]. Besides, the Duration entry with Rattus norvegicus [15] is “>=24 hr”; in the data set with Rattus norvegicus [16], 8 h. For the same molecule, in data set [5], the AUC was determined as 0 ng·h/mL.

The values above are taken from ChEMBL document CHEMBL1145166, “Dipeptides as effective prodrugs of the unnatural amino acid (+)-2-aminobicyclo[3.1.0]hexane-2,6-dicarboxylic acid (LY354740), a selective group II metabotropic glutamate receptor agonist” (J Med Chem, 2005).
